High-throughput results: PubChem BioAssay, several laboratories
Only some compounds are listed: those with a hit (about 3.7% of all), similar ones and a draw of the others.
NR3A LBD binder = modulators (binders) of human NR3A ligand-binding domain; 340,000 compounds, 2.5% hits; AID 1259313; Tm shift relative to glycine control, % at 25 µM; NR3A LBD differential scanning fluorimetry, Tm shift; 0% = protein alone, 100% = glycine-bound protein;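 active = melting temperature shift of at least 10% of the positive control shift, at one fixed dose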
proCasp7 act = counter-screen: procaspase-7 (human) activation; P55210; recombinant procaspase-7, Ac-DEVD-pNA absorbance 405 nm; D23A/D198A/D206A triple mutant, cannot self-cleave; scale: DMSO 0, 5 µM enzyme 100; activation, % at 8.5 µM; 330,000 compounds, 0.093% hits;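 active = percent activation above the screen-wide mean plus 3 SD, cut at about 25% in these data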
Target sequence (P55210 whole entry D23A/D198A/D206A): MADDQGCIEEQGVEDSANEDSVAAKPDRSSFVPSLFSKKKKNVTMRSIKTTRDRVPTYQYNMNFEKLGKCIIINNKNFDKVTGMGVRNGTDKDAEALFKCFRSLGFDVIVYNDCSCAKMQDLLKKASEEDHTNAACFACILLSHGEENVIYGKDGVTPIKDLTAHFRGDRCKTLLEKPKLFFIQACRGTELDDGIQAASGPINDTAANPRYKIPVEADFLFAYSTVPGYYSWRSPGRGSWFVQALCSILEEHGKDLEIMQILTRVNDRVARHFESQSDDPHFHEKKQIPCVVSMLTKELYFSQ
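Replicates: singlicate. Assay system: Procaspase-7 triple mutant (PC-7 D3A). Signal: 405 nm absorbance of p-nitroaniline. Times: 1 h preincubation, 2 h reaction. Buffer or medium: Zinc-free HEPES pH 7.4 with 300 mM NaCl, 0.01% Triton X-100. Also added: DEVD-pNA substrate. Benchmarks: DMSO wells as 0%, DMSO with 5 µM added PC-7 as 100%.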
aDG glyco up = increases alpha dystroglycan glycosylation; Pro5-aDG cells, alpha-DG glycosylation AlphaScreen (IIH6); 0% Pro5, 100% B10-LARGE cell signal; activation, % at 10 µM; 360,000 compounds, 0.22% hits;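 active = activation of at least 8% versus controls, or a plate z-score of at least 8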;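 also: Pro5 are CHO cells carrying HIG-tagged alpha-DG that lacks glycosylation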
MPTP inh = permeability transition pore inhibition; 360,000 compounds, 1.4% hits; inhibition, % at 10 µM; isolated mouse mitochondria, Ca2+ swelling absorbance, 30 min;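 active = inhibition of 50% or more, scaled per plate between neutral and stimulator controls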
procasp3 activ = activators of human procaspase-3; P42574; recombinant procaspase-3 D3A, Ac-DEVD-pNA absorbance 405 nm; activation, % at 8.5 µM; 330,000 compounds, 0.11% hits; AID 463141;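 active = activation above the mean of all tested compounds plus 3 SD, cut at about 21% in these data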
Target sequence (P42574 whole entry D9A/D28A/D175A): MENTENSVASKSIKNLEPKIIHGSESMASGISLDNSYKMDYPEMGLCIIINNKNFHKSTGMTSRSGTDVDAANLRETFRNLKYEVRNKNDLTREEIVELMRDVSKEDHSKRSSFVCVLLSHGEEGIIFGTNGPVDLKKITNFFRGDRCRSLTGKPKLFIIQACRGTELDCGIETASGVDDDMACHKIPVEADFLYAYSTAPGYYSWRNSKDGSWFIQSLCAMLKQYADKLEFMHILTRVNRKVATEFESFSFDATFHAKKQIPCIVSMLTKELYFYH
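Technique: 405 nm absorbance of p-nitroaniline, reads at 0 and 120 min; Test system: Procaspase-3 D3A mutant; Incubation: 1 h enzyme-compound preincubation, then 2 h substrate reaction, 25 °C; Repeats: singlicate, each compound tested once; Benchmarks: low control DMSO wells, high control DMSO plus 5 µM PC-3 D3A.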
Each line names hits and unclear results; the compound was inactive in the other large screens.

CC(C)(C(=O)N1CCC1(C)C(=O)NS(=O)(=O)c1ccc(Cl)s1)c1ccccc1 (stereo unspecified)	none (no result: NR3A LBD binder, proCasp7 act, procasp3 activ)
O=C(CSC1=NCCS1)Nc1ccc2ccccc2c1	none
C=CCC[C@@H](Cc1ccc(F)cc1)C(=O)OCCNC(=O)[C@@H](CC=C)CC(=O)N[C@@H](CO)Cc1ccccc1	NR3A LBD binder 23
Oc1c(/C=C/C=C/C=Nc2ccccc2)sc(=S)n1Cc1ccccc1	NR3A LBD binder 10
COc1ccc(OCC(=O)c2c[nH]c3ccccc23)cc1	NR3A LBD binder 14
NC(=O)CC[C@H](NC(=O)c1ccc(F)cc1)C(=O)OCC(=O)Nc1c(F)c(F)c(F)c(F)c1F	NR3A LBD binder 12
Cc1cc(C(=O)N/N=C/c2ccc(-c3cccc(Cl)c3)o2)n[nH]1	NR3A LBD binder 16
CCS(=O)(=O)N1CCC2(CC1)OCCN2S(=O)(=O)c1ccccc1	none (no result: NR3A LBD binder, proCasp7 act, procasp3 activ)
CC(=O)Nc1ccc(NC(=O)CN2CCN(c3cccc(C(F)(F)F)c3)CC2)cc1	none
O=C(COC(=O)C1CCN(c2ccc(C(F)(F)F)cn2)CC1)Nc1cccc(F)c1	NR3A LBD binder 12
COc1cccc(C(=O)Nc2cc(NC(=O)c3cccs3)ccc2C)c1	none
Cc1nc2ccccc2nc1N/N=C/c1ccc(O)cc1	NR3A LBD binder 11.5
CN(CC(=O)Nc1cccc(F)c1)CC(=O)N(C)CC(=O)Nc1ccccc1Br	none
Cc1nc2c([nH]c3ccc(Br)cc32)s1	NR3A LBD binder 15
CCCCC[C@H](C)N1C[C@H](COCc2ccccc2)Oc2cc(N3CCC[C@H]3CO)ccc2S1(=O)=O	none (no result: NR3A LBD binder, proCasp7 act, procasp3 activ)
C#CCOCCOCCOCCNc1nc(N2CCN(C(=O)CCCCCCCCCCNC(=O)[C@H]([C@@H](C)CC)n3cc(CCCCCN)nn3)CC2)nc(N2CCN(C(=O)CCCCCCCCCCNC(=O)[C@H](CO)n3cc(CCCCCN)nn3)CC2)n1	NR3A LBD binder 28.5
COc1ccc(C(=O)Nc2ccc3c(c2)Cc2ccccc2-3)cc1	NR3A LBD binder 17.0
O=C(NCc1ccccc1)c1cc(C2COCCN2S(=O)(=O)c2cccs2)on1 (stereo unspecified)	none (no result: NR3A LBD binder, proCasp7 act, procasp3 activ)
Cc1cccc(NC(=O)c2ccc(NC(=O)c3ccccc3Br)cc2)c1	NR3A LBD binder 27
O=C(NCc1ccccc1)C(CCc1ccccc1)n1c(=O)c(-c2ccccc2)nc2ccccc21 (stereo unspecified)	none (no result: NR3A LBD binder, proCasp7 act, procasp3 activ)
CCOC(=O)NC(=O)/C(N=Nc1ccc(C(F)(F)F)cc1)=C(\C)O	NR3A LBD binder 154
CC(=O)c1ccc(NC(=O)CCC(=O)OCC(=O)c2cccc([N+](=O)[O-])c2)cc1	NR3A LBD binder 62
CC(/C=C/c1ccccc1)=N/NC(=O)Cn1nnc(N)n1	none
CCS(=O)(=O)C1=NN2C(=N)/C(=C\c3ccc(OCCOc4cccc(OC)c4)c(OC)c3)C(=O)N=C2S1	NR3A LBD binder 15
CCCOc1ccc(CNC(=S)N/N=C/c2ccc([N+](=O)[O-])cc2)cc1	NR3A LBD binder 11
COc1ccc(/C=N/NS(=O)(=O)c2ccccc2)cc1OS(=O)(=O)c1ccccc1	none
CC(=O)c1c(C)oc2ccc(NS(=O)(=O)c3cccs3)cc12	NR3A LBD binder 16.8
CC(=O)c1ccc(N2CCN(C(=O)Nc3ccc(F)cc3)CC2)cc1	none (no result: NR3A LBD binder)
Cc1ccc(C)c(NC(=O)CN(C)C(=O)c2cccc(S(=O)(=O)N3CCCC3)c2)c1	none (no result: proCasp7 act, procasp3 activ)
COCCOc1cc(N2C(=O)CSCC2=O)c(Cl)cc1Cl	NR3A LBD binder 12
Cc1ccc(NC(=O)COC(=O)C2CCN(c3ccc(C(F)(F)F)cn3)CC2)cc1C	NR3A LBD binder 12
Cc1ccc(Cc2c(-c3ccc(Cl)cc3)nc3ccc(Br)cn23)cc1	none (no result: NR3A LBD binder, proCasp7 act, procasp3 activ)
COc1ccc(NC(=O)c2cc3ccccc3[nH]2)cc1	NR3A LBD binder 24
CCNC(=S)N/N=C/c1ccc(OCC(=O)Nc2ccc(OC)cc2)c(OC)c1	none
O=C(CSc1nc(-c2ccccc2)c(-c2ccccc2)o1)NC1CCS(=O)(=O)C1 (stereo unspecified)	none
COCOc1ccc(-c2ncc(OCCN3CCCC3=O)nc2NC(=O)c2cc3ccccc3s2)cc1	none (no result: NR3A LBD binder, proCasp7 act, procasp3 activ)
CCCCNC(=O)C1=C(N)C(C(=O)Nc2ccc(C)c(S(=O)(=O)N3CCCCC3)c2)SC1=Nc1ccc(C)cc1C (stereo unspecified)	NR3A LBD binder 24
O[C@H]1CN(Cc2cccs2)[C@@H](c2ccccc2)C[C@@H]1n1cc(C2CC2)nn1	none (no result: NR3A LBD binder, proCasp7 act, procasp3 activ)
COc1cccc(C(=O)Nc2cccc(NC(=O)c3cccs3)c2)c1	NR3A LBD binder 17
C/C(=N\OCC(=O)OCC(=O)NC(=O)c1ccc(OC(F)F)cc1)c1ccc2c(c1)OCO2	none
O=C(N/N=C/c1ccccc1O)C(=O)N1CCCCCC1	NR3A LBD binder 11
CC(C)[C@H](NC(=O)c1ccccc1)C(=O)NC1=NCCS1	none
CCSc1nnc(-c2ccc(Cl)cc2Cl)o1	NR3A LBD binder 16
CCOC(=O)N1CCC(N(CCOC)C(=O)Nc2ccc(CC)cc2)CC1	none
N#CCC(=O)Nc1ccc(C(=O)OCC(=O)Nc2ccc3ccccc3c2)cc1	NR3A LBD binder 30
Cc1cc(SCC(=O)N2c3ccccc3NC(=O)CC2C)nc2ccccc12 (stereo unspecified)	none (no result: NR3A LBD binder, proCasp7 act, procasp3 activ)
Cc1ccc(C(C(=O)NC(C)(C)C)N(Cc2ccco2)C(=O)Cn2nnc(-c3cccs3)n2)cc1 (stereo unspecified)	NR3A LBD binder 12
Cc1ccc(CNC(=O)C2(C)CCN2C(=O)Cc2ccc(C(C)(C)C)cc2)cc1 (stereo unspecified)	none (no result: NR3A LBD binder, proCasp7 act, procasp3 activ)
CCOC(=O)c1cc(-c2ccc(C)cc2)n(CCC(=O)N2CCN(c3ccccn3)CC2)c1C	NR3A LBD binder 13
O=C(CNC(=O)c1cc(-c2ccccc2)nn1-c1ccccc1)Nc1ccccc1Br	none (no result: proCasp7 act, procasp3 activ)
CCCCS(=O)CC(CS(=O)CCCC)OC(=O)c1ccccc1 (stereo unspecified)	none
Cc1ccsc1CN(C)c1ncnc2ccc(-c3ccoc3)cc12	none (no result: NR3A LBD binder, proCasp7 act, procasp3 activ)
C#CCOCCOCCOCCNc1nc(N2CCN(C(=O)CCCCCCCCCCNC(=O)[C@H](CO)n3cc(CCCSC)nn3)CC2)nc(N2CCN(C(=O)CCCCCCCCCCNC(=O)[C@H](CCCCN)n3cc(CCO)nn3)CC2)n1	NR3A LBD binder 27.6
CC(=O)Nc1cccc(C(=O)NN2C(=O)NC3(CCC(C)CC3)C2=O)c1 (stereo unspecified)	none (no result: NR3A LBD binder, proCasp7 act, procasp3 activ)
CCCCC1(C)OC(=O)C(=Cc2ccc(N(CC)CC)cc2)C(=O)O1 (stereo unspecified)	none
O=C(Nc1ccc2nn(-c3ccccc3)nc2c1)c1ccc2c(c1)OCCO2	NR3A LBD binder 21
O=C(COC(=O)c1ccc(O)cc1O)Nc1ccc2ccccc2c1	NR3A LBD binder 14
COc1cc(C(=O)N/N=C/c2ccc(OC(=O)c3cccc(C)c3)cc2)ccc1O	NR3A LBD binder 22 (no result: proCasp7 act, procasp3 activ)
N#C/C(=C(/O)CCl)c1nc(-c2ccccc2)cs1	none
